{"source": "ChEMBL document CHEMBL1137333", "about": "“Synthesis, radiosynthesis, and biological evaluation of carbon-11 labeled 2beta-carbomethoxy-3beta-(3'-((Z)-2-haloethenyl)phenyl)nortropanes: candidate radioligands for in vivo imaging of the serotonin transporter with positron emission tomography” (J Med Chem, 2006)", "key": {"Cynomolgus monkey [1]": {"tested_on": "Cynomolgus monkey", "assay": "Uptake in anesthetized cynomolgus monkey caudate after 75.0 mins", "type": "ADME, organism-based, Caudate nucleus", "settings": "in vivo, 1.25 h", "method_in_brief": "(§1)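 Baseline microPET (Concorde P4) regional brain time-activity curves in anesthetized cynomolgus monkey following injection of the [11C]-labelled tracer, with radioactivity followed over the scan.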"}, "Cynomolgus monkey [2]": {"tested_on": "Cynomolgus monkey", "assay": "Uptake in anesthetized cynomolgus monkey medulla after 0.5 mins", "type": "ADME, organism-based, Medulla of organ", "settings": "in vivo", "method_in_brief": "(§2)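 Baseline microPET scan (P4 scanner) of anesthetized cynomolgus monkeys after injection of the carbon-11 labelled nortropane tracer. Two baseline studies were run per tracer. Radioactivity was followed over time in regional brain time-activity curves.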"}, "Cynomolgus monkey [3]": {"tested_on": "Cynomolgus monkey", "assay": "Ratio of uptake in occipital to cerebellum of anesthetized cynomolgus monkey after 85 mins", "type": "ADME, organism-based", "settings": "in vivo", "method_in_brief": "(§3)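 Baseline microPET (Concorde P4) in anesthetized cynomolgus monkey after injection of the [11C]-labelled tracer. Regional time-activity curves were taken, and each region's uptake was divided by cerebellum uptake (low-SERT reference) at 65, 85 and 105 min postinjection.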"}, "Cynomolgus monkey [4]": {"tested_on": "Cynomolgus monkey", "assay": "Uptake in anesthetized cynomolgus monkey midbrain after 105.0 mins", "type": "ADME, organism-based", "settings": "in vivo, 1.75 h", "method_in_brief": "as §2"}, "Cynomolgus monkey [5]": {"tested_on": "Cynomolgus monkey", "assay": "Uptake in anesthetized cynomolgus monkey midbrain after 45.0 mins", "type": "ADME, organism-based", "settings": "in vivo, 0.75 h", "method_in_brief": "as §2"}, "Cynomolgus monkey [6]": {"tested_on": "Cynomolgus monkey", "assay": "Ratio of uptake in caudate to cerebellum of anesthetized cynomolgus monkey after 85 mins", "type": "ADME, organism-based", "settings": "in vivo", "method_in_brief": "as §3"}, "Cynomolgus monkey [7]": {"tested_on": "Cynomolgus monkey", "assay": "Uptake in anesthetized cynomolgus monkey medulla after 75.0 mins", "type": "ADME, organism-based, Medulla of organ", "settings": "in vivo, 1.25 h", "method_in_brief": "as §2"}, "Cynomolgus monkey [8]": {"tested_on": "Cynomolgus monkey", "assay": "Uptake in anesthetized cynomolgus monkey putamen after 45.0 mins", "type": "ADME, organism-based", "settings": "in vivo, 0.75 h", "method_in_brief": "(§4)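 Baseline microPET (Concorde P4) scan in anesthetized cynomolgus monkeys after injection of the carbon-11 labeled tracer, with no chase drug. Regional brain time-activity curves were followed over the scan. Tracer radiochemical purity and specific activity were determined by analytical HPLC at the time of injection.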"}, "Cynomolgus monkey [9]": {"tested_on": "Cynomolgus monkey", "assay": "Ratio of uptake in medulla to cerebellum of anesthetized cynomolgus monkey after 85 mins", "type": "ADME, organism-based", "settings": "in vivo", "method_in_brief": "as §3"}, "Cynomolgus monkey [10]": {"tested_on": "Cynomolgus monkey", "assay": "Uptake in anesthetized cynomolgus monkey putamen after 35.0 mins", "type": "ADME, organism-based", "settings": "in vivo", "method_in_brief": "as §4"}, "Cynomolgus monkey [11]": {"tested_on": "Cynomolgus monkey", "assay": "Uptake in anesthetized cynomolgus monkey occipital after 4.5 mins", "type": "ADME, organism-based, Occipital cortex", "settings": "in vivo, 0.075 h", "method_in_brief": "as §2"}, "Cynomolgus monkey [12]": {"tested_on": "Cynomolgus monkey", "assay": "Ratio of uptake in thalamus to cerebellum of anesthetized cynomolgus monkey after 65 mins", "type": "ADME, organism-based", "settings": "in vivo", "method_in_brief": "as §3"}, "Cynomolgus monkey [13]": {"tested_on": "Cynomolgus monkey", "assay": "Ratio of uptake in occipital to cerebellum of anesthetized cynomolgus monkey after 105 mins", "type": "ADME, organism-based", "settings": "in vivo, 1.75 h", "method_in_brief": "as §3"}, "Cynomolgus monkey [14]": {"tested_on": "Cynomolgus monkey", "assay": "Uptake in anesthetized cynomolgus monkey pons after 1.5 mins", "type": "ADME, organism-based, Macaca mulatta", "settings": "rhesus monkey, in vivo, 0.025 h", "method_in_brief": "as §2"}, "Cynomolgus monkey [15]": {"tested_on": "Cynomolgus monkey", "assay": "Uptake in anesthetized cynomolgus monkey medulla after 2.5 mins", "type": "ADME, organism-based, Medulla of organ", "settings": "in vivo", "method_in_brief": "as §2"}, "Cynomolgus monkey [16]": {"tested_on": "Cynomolgus monkey", "assay": "Uptake in anesthetized cynomolgus monkey thalamus after 115.0 mins", "type": "ADME, organism-based", "settings": "in vivo", "method_in_brief": "as §4"}, "Cynomolgus monkey [17]": {"tested_on": "Cynomolgus monkey", "assay": "Uptake in anesthetized cynomolgus monkey medulla after 6.5 mins", "type": "ADME, organism-based, Medulla of organ", "settings": "in vivo", "method_in_brief": "as §2"}, "Cynomolgus monkey [18]": {"tested_on": "Cynomolgus monkey", "assay": "Uptake in anesthetized cynomolgus monkey midbrain after 55.0 mins", "type": "ADME, organism-based", "settings": "in vivo", "method_in_brief": "as §2"}, "Cynomolgus monkey [19]": {"tested_on": "Cynomolgus monkey", "assay": "Uptake in anesthetized cynomolgus monkey putamen after 2.5 mins", "type": "ADME, organism-based", "settings": "in vivo", "method_in_brief": "as §4"}, "Cynomolgus monkey [20]": {"tested_on": "Cynomolgus monkey", "assay": "Uptake in anesthetized cynomolgus monkey occipital after 0.5 mins", "type": "ADME, organism-based, Occipital cortex", "settings": "in vivo", "method_in_brief": "as §2"}, "Cynomolgus monkey [21]": {"tested_on": "Cynomolgus monkey", "assay": "Uptake in anesthetized cynomolgus monkey frontal after 75.0 mins", "type": "ADME, organism-based, Frontal cortex", "settings": "in vivo, 1.25 h", "method_in_brief": "as §2"}, "Cynomolgus monkey [22]": {"tested_on": "Cynomolgus monkey", "assay": "Uptake in anesthetized cynomolgus monkey frontal after 105.0 mins", "type": "ADME, organism-based, Frontal cortex", "settings": "in vivo, 1.75 h", "method_in_brief": "as §2"}, "Cynomolgus monkey [23]": {"tested_on": "Cynomolgus monkey", "assay": "Uptake in anesthetized cynomolgus monkey medulla after 55.0 mins", "type": "ADME, organism-based, Medulla of organ", "settings": "in vivo", "method_in_brief": "as §2"}, "Cynomolgus monkey [24]": {"tested_on": "Cynomolgus monkey", "assay": "Uptake in anesthetized cynomolgus monkey medulla after 3.5 mins", "type": "ADME, organism-based, Medulla of organ", "settings": "in vivo", "method_in_brief": "as §2"}, "Cynomolgus monkey [25]": {"tested_on": "Cynomolgus monkey", "assay": "Uptake in anesthetized cynomolgus monkey caudate after 115.0 mins", "type": "ADME, organism-based, Caudate nucleus", "settings": "in vivo", "method_in_brief": "as §1"}, "Cynomolgus monkey [26]": {"tested_on": "Cynomolgus monkey", "assay": "Uptake in anesthetized cynomolgus monkey medulla after 4.5 mins", "type": "ADME, organism-based, Medulla of organ", "settings": "in vivo, 0.075 h", "method_in_brief": "as §2"}, "Cynomolgus monkey [27]": {"tested_on": "Cynomolgus monkey", "assay": "Uptake in anesthetized cynomolgus monkey occipital after 65.0 mins", "type": "ADME, organism-based, Macaca mulatta, Occipital cortex", "settings": "rhesus monkey, in vivo", "method_in_brief": "as §2"}, "Cynomolgus monkey [28]": {"tested_on": "Cynomolgus monkey", "assay": "Uptake in anesthetized cynomolgus monkey frontal after 0.5 mins", "type": "ADME, organism-based, Frontal cortex", "settings": "in vivo", "method_in_brief": "as §1"}, "Cynomolgus monkey [29]": {"tested_on": "Cynomolgus monkey", "assay": "Ratio of uptake in thalamus to cerebellum of anesthetized cynomolgus monkey after 105 mins", "type": "ADME, organism-based", "settings": "in vivo, 1.75 h", "method_in_brief": "as §3"}, "Cynomolgus monkey [30]": {"tested_on": "Cynomolgus monkey", "assay": "Uptake in anesthetized cynomolgus monkey occipital after 12.5 mins", "type": "ADME, organism-based, Macaca mulatta, Occipital cortex", "settings": "rhesus monkey, in vivo", "method_in_brief": "as §2"}, "Cynomolgus monkey [31]": {"tested_on": "Cynomolgus monkey", "assay": "Uptake in anesthetized cynomolgus monkey cerebellum after 18.5 mins", "type": "ADME, organism-based, Macaca mulatta", "settings": "rhesus monkey, in vivo", "method_in_brief": "as §1"}, "Cynomolgus monkey [32]": {"tested_on": "Cynomolgus monkey", "assay": "Uptake in anesthetized cynomolgus monkey thalamus after 18.5 mins", "type": "ADME, organism-based", "settings": "in vivo", "method_in_brief": "as §4"}, "Cynomolgus monkey [33]": {"tested_on": "Cynomolgus monkey", "assay": "Uptake in anesthetized cynomolgus monkey pons after 85.0 mins", "type": "ADME, organism-based", "settings": "in vivo", "method_in_brief": "as §4"}, "Cynomolgus monkey [34]": {"tested_on": "Cynomolgus monkey", "assay": "Uptake in anesthetized cynomolgus monkey frontal after 27.5 mins", "type": "ADME, organism-based, Frontal cortex", "settings": "in vivo", "method_in_brief": "as §2"}, "Cynomolgus monkey [35]": {"tested_on": "Cynomolgus monkey", "assay": "Uptake in anesthetized cynomolgus monkey medulla after 65.0 mins", "type": "ADME, organism-based, Medulla of organ", "settings": "in vivo", "method_in_brief": "as §2"}}}
{"smiles": "[11CH3]OC(=O)[C@@H]1C2CCC(C[C@@H]1c1cccc(/C=C/I)c1)N2", "note": "(stereo not given in full)", "values": [{"measurement": "Drug uptake", "setting": "Cynomolgus monkey [1]", "result": 5.71}, {"measurement": "Drug uptake", "setting": "Cynomolgus monkey [2]", "result": 0.02}, {"measurement": "Ratio", "setting": "Cynomolgus monkey [3]", "result": 1}, {"measurement": "Drug uptake", "setting": "Cynomolgus monkey [4]", "result": 7.34}, {"measurement": "Drug uptake", "setting": "Cynomolgus monkey [5]", "result": 7.66}, {"measurement": "Ratio", "setting": "Cynomolgus monkey [6]", "result": 1.5}, {"measurement": "Drug uptake", "setting": "Cynomolgus monkey [7]", "result": 6.9}, {"measurement": "Drug uptake", "setting": "Cynomolgus monkey [8]", "result": 7.16}, {"measurement": "Ratio", "setting": "Cynomolgus monkey [9]", "result": 1.8}, {"measurement": "Drug uptake", "setting": "Cynomolgus monkey [10]", "result": 7.2}, {"measurement": "Drug uptake", "setting": "Cynomolgus monkey [11]", "result": 2.44}, {"measurement": "Ratio", "setting": "Cynomolgus monkey [12]", "result": 1.6}, {"measurement": "Ratio", "setting": "Cynomolgus monkey [13]", "result": 1.1}, {"measurement": "Drug uptake", "setting": "Cynomolgus monkey [14]", "result": 0.29}, {"measurement": "Drug uptake", "setting": "Cynomolgus monkey [15]", "result": 1.4}, {"measurement": "Drug uptake", "setting": "Cynomolgus monkey [16]", "result": 6.16}, {"measurement": "Drug uptake", "setting": "Cynomolgus monkey [17]", "result": 5.28}, {"measurement": "Drug uptake", "setting": "Cynomolgus monkey [18]", "result": 7.57}, {"measurement": "Drug uptake", "setting": "Cynomolgus monkey [19]", "result": 1.14}, {"measurement": "Drug uptake", "setting": "Cynomolgus monkey [20]", "result": 0.01}, {"measurement": "Drug uptake", "setting": "Cynomolgus monkey [21]", "result": 3.73}, {"measurement": "Drug uptake", "setting": "Cynomolgus monkey [22]", "result": 3.42}, {"measurement": "Drug uptake", "setting": "Cynomolgus monkey [23]", "result": 7.26}, {"measurement": "Drug uptake", "setting": "Cynomolgus monkey [24]", "result": 2.62}, {"measurement": "Drug uptake", "setting": "Cynomolgus monkey [25]", "result": 4.84}, {"measurement": "Drug uptake", "setting": "Cynomolgus monkey [26]", "result": 3.9}, {"measurement": "Drug uptake", "setting": "Cynomolgus monkey [27]", "result": 4.4}, {"measurement": "Drug uptake", "setting": "Cynomolgus monkey [28]", "result": 0.01}, {"measurement": "Ratio", "setting": "Cynomolgus monkey [29]", "result": 2.1}, {"measurement": "Drug uptake", "setting": "Cynomolgus monkey [30]", "result": 4.52}, {"measurement": "Drug uptake", "setting": "Cynomolgus monkey [31]", "result": 5.74}, {"measurement": "Drug uptake", "setting": "Cynomolgus monkey [32]", "result": 6.41}, {"measurement": "Drug uptake", "setting": "Cynomolgus monkey [33]", "result": 5.86}, {"measurement": "Drug uptake", "setting": "Cynomolgus monkey [34]", "result": 4.09}, {"measurement": "Drug uptake", "setting": "Cynomolgus monkey [35]", "result": 6.94}]}
